Laboratory results published in PMC9621298 (Journal of Enzyme Inhibition and Medicinal Chemistry, 2022).
“Also recorded” adds a separate entry of the source. Each block holds one compound with its values, some of them ahead of it.

Columns and labels:
Siah1 [1] = target: T1, Siah1 (Homo sapiens, UniProt Q8IUQ4); assay: In vitro pull-down assay with biotin-attached E3 ligase ligands; settings: tested as biotin-attached 5 and 6; no binding to AIMP2-DX2
T1 sequence (Q8IUQ4 1-282): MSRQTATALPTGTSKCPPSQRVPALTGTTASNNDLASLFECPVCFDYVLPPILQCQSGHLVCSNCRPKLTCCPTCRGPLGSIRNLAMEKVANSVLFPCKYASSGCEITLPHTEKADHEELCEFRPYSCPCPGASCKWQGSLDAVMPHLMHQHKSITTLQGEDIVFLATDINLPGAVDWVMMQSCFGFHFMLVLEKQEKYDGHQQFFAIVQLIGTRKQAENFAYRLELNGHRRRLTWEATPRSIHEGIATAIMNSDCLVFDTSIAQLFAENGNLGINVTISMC

Siah1 [2] = target: T1, Siah1; assay: Surface plasmon resonance; assay type: binding; settings: details are not reported
AIMP2-DX2 [3] = target: T2, AIMP2-DX2 (Homo sapiens, UniProt Q13155); assay: Screening: luminescence of luciferase-tagged AIMP2-DX2 in A549 cells; assay type: cell-based; settings: 4 µM, 24 h
T2 sequence (Q13155 1-251 isoform Q13155-2): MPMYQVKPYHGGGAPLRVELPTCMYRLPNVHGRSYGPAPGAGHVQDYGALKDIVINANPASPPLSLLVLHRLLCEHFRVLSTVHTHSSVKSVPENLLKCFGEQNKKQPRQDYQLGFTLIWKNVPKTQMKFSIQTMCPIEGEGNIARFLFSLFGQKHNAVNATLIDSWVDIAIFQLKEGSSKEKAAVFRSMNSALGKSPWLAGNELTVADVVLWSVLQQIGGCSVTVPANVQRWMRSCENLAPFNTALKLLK

[4] = target: T3, binding of Siah1 to AIMP2-DX2 (Homo sapiens, UniProt Q13155+Q8IUQ4); assay: Immunoprecipitation assay: cellular binding of AIMP2-DX2 and Siah1; assay type: cell-based; settings: Figure 5(A)
T3 sequence (Q13155 1-251 isoform Q13155-2): T2 sequence (Q13155 1-251 isoform Q13155-2)
T3 sequence (Q8IUQ4 1-282): T1 sequence (Q8IUQ4 1-282)

AIMP2 = target: T4, AIMP2 (Homo sapiens, UniProt Q13155); assay: Western blotting of AIMP2 level; assay type: cell-based; settings: selectivity versus AIMP2-DX2
T4 sequence (Q13155 1-320): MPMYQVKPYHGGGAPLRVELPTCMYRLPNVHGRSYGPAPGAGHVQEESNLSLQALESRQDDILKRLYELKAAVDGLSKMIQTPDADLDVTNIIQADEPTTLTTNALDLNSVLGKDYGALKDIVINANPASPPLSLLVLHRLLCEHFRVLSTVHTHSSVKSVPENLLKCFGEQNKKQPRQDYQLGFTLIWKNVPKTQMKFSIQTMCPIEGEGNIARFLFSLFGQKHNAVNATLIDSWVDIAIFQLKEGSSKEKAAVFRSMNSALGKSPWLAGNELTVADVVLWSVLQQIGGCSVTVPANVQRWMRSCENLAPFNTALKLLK

[5] = target: T5, binding of Siah1 and AIMP2-DX2 (Homo sapiens, UniProt Q13155+Q8IUQ4); assay: In vitro pull-down assay: binding of Siah1 and AIMP2-DX2; settings: Figure 5(B)
T5 sequence (Q13155 1-251 isoform Q13155-2): T2 sequence (Q13155 1-251 isoform Q13155-2)
T5 sequence (Q8IUQ4 1-282): T1 sequence (Q8IUQ4 1-282)
Summary of the method: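 Direct binding of the two proteins was tested in vitro by GST pull-down with test compound present. An empty-vector control was included. GST proteins were detected by Coomassie staining.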

AIMP2-DX2 [6] = target: T2, AIMP2-DX2; assay: Western blotting of AIMP2-DX2 protein level; assay type: cell-based; settings: Figure 6(A)
Siah1-knockdowned cells = assay: MTT cell viability assay with Siah1 knockdown by si-RNA; assay type: cell-based; settings: Figure 7(A)
Summary of the method: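 Cells were knocked down for Siah1 with specific si-RNA and then treated with test compound. Viability was read by MTT: 96 h in serum-free medium, MTT for 1.5 h at 37 °C, formazan in DMSO, absorbance at 560 nm. Siah1 and AIMP2-DX2 protein levels were checked by immunoblotting. Three independent repeats.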

AIMP2-DX2 [7] = target: T2, AIMP2-DX2; assay: Ubiquitination assay in 293 T cells expressing strep-tagged AIMP2-DX2; assay type: cell-based; settings: 293 T cells expressing strep-AIMP2-DX2, with MG132
Summary of the method: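 293 T cells were grown in DMEM with 10% FBS at 37 °C in 5% CO2 and expressed strep-tagged AIMP2-DX2 from the pEXPR-IBA5 vector. AIMP2-DX2 was pulled down on strep-tactin, run on SDS-PAGE and immunoblotted, including with anti-ubiquitin.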

SMILES: Nc1cccc2c1C(=O)N(C1CCC(=O)NC1=O)C2=O (centres unmarked) [Compound 4, pomalidomide]
binding to Siah1 (in vitro pull-down) (Siah1 [1]): specifically bind to Siah1
binding affinity with Siah1 (SPR) (Siah1 [2]): most favourable; also recorded: some degree of binding affinity

SMILES: O=C1CCC(N2C(=O)c3cccc(NC(=O)COCCOCCOCCOCCOCCNC(=O)c4ccc(S(=O)(=O)N[C@@H](Cc5c[nH]c6ccccc56)C(=O)Nc5ccc(N6CCOCC6)cc5)cc4)c3C2=O)C(=O)N1 (stereo partly drawn) [Compound 31, 4-(N-((S)-3-(1H-Indol-3-yl)-1-((4-morpholinophenyl)amino)-1-oxopropan-2-yl)sulfamoyl)-N-(17-((2–(2,6-dioxopiperidin-3-yl)-1,3-dioxoisoindolin-4-yl)amino)-17-oxo-3,6,9,12,15-pentaoxaheptadecyl)benzamide]
inhibitory activity on AIMP2-DX2 (in words) (AIMP2-DX2 [3]): very poor inhibitory activities

SMILES: Cc1ccc(S(=O)(=O)N[C@@H](Cc2c[nH]c3ccccc23)C(=O)Nc2ccc(N3CCN(C(=O)CCOCCNc4cccc5c4C(=O)N(C4CCC(=O)NC4=O)C5=O)CC3)cc2)cc1 (stereo partly drawn) [Compound 45, (2S)-N-(4–(4-(3–(2-((2–(2,6-Dioxopiperidin-3-yl)-1,3-dioxoisoindolin-4-yl)amino)ethoxy)propanoyl)piperazin-1-yl)phenyl)-3-(1H-indol-3-yl)-2-((4-methylphenyl)sulfonamido)propanamide]
endogenous binding of Siah1 to AIMP2-DX2 (immunoprecipitation) [4]: enhances the endogenous binding of Siah1 to AIMP2-DX2 in a dose-dependent manner
effect on AIMP2 (AIMP2): without any effect on AIMP2
binding of Siah1 and AIMP2-DX2 (in vitro pull-down) [5]: direct effect on binding of two proteins
level of AIMP2-DX2 protein (AIMP2-DX2 [6]): specifically decreased
cell viability (Siah1-knockdowned cells; Siah1 knocked down using specific si-RNA): no significant difference in cell viability
cell viability (Siah1-knockdowned cells; Siah1 not knocked down): efficiently reduced cell viability
ubiquitination of AIMP2-DX2 (AIMP2-DX2 [7]): induced

The remaining lines, values ahead:

inhibitory activity on AIMP2-DX2 (in words) (AIMP2-DX2 [3]): very poor inhibitory activities
SMILES: O=C1CCC(N2C(=O)c3cccc(OCCOCCOCCOCCOCCOCc4cn(Cc5ccc(S(=O)(=O)N[C@@H](Cc6c[nH]c7ccccc67)C(=O)Nc6ccc(N7CCOCC7)cc6)cc5)nn4)c3C2=O)C(=O)N1 (stereo partly drawn) [Compound 16, (2S)-2-((4-((4–(16-((2–(2,6-dioxopiperidin-3-yl)-1,3-Dioxoisoindolin-4-yl)oxy)-2,5,8,11,14-pentaoxahexadecyl)-1H-1,2,3-triazol-1-yl)methyl)phenyl)sulfonamido)-3-(1H-indol-3-yl)-N-(4-morpholinophenyl)propanamide]

inhibitory activity on AIMP2-DX2 (in words) (AIMP2-DX2 [3]): very poor inhibitory activities
SMILES: O=C1CCC(N2C(=O)c3cccc(NC(=O)CCOCCOCCOCCOCc4cn(Cc5ccc(S(=O)(=O)N[C@@H](Cc6c[nH]c7ccccc67)C(=O)Nc6ccc(N7CCOCC7)cc6)cc5)nn4)c3C2=O)C(=O)N1 (stereo partly drawn) [Compound 21, 1–(1-(4-(N-((S)-3-(1H-Indol-3-yl)-1-((4-morpholinophenyl)amino)-1-oxopropan-2-yl)sulfamoyl)benzyl)-1H-1,2,3-triazol-4-yl)-N-(2–(2,6-dioxopiperidin-3-yl)-1,3-dioxoisoindolin-4-yl)-2,5,8,11-tetraoxatetradecan-14-amide]

inhibitory activity on AIMP2-DX2 (in words) (AIMP2-DX2 [3]): very poor inhibitory activities
SMILES: O=C1CCC(N2C(=O)c3cccc(NC(=O)CCOCCOCCOCCOCCOCc4cn(Cc5ccc(S(=O)(=O)N[C@@H](Cc6c[nH]c7ccccc67)C(=O)Nc6ccc(N7CCOCC7)cc6)cc5)nn4)c3C2=O)C(=O)N1 (stereo partly drawn) [Compound 22, 1–(1-(4-(N-((S)-3-(1H-Indol-3-yl)-1-((4-morpholinophenyl)amino)-1-oxopropan-2-yl)sulfamoyl)benzyl)-1H-1,2,3-triazol-4-yl)-N-(2–(2,6-dioxopiperidin-3-yl)-1,3-dioxoisoindolin-4-yl)-2,5,8,11,14-pentaoxaheptadecan-17-amide]

inhibitory activity on AIMP2-DX2 (in words) (AIMP2-DX2 [3]): very poor inhibitory activities
SMILES: O=C1CCC(N2C(=O)c3cccc(NC(=O)CCOCCOCCOCCOCCOCCOCc4cn(Cc5ccc(S(=O)(=O)N[C@@H](Cc6c[nH]c7ccccc67)C(=O)Nc6ccc(N7CCOCC7)cc6)cc5)nn4)c3C2=O)C(=O)N1 (stereo partly drawn) [Compound 23, 1–(1-(4-(N-((S)-3-(1H-Indol-3-yl)-1-((4-morpholinophenyl)amino)-1-oxopropan-2-yl)sulfamoyl)benzyl)-1H-1,2,3-triazol-4-yl)-N-(2–(2,6-dioxopiperidin-3-yl)-1,3-dioxoisoindolin-4-yl)-2,5,8,11,14,17-hexaoxaicosan-20-amide]
